In the library only some 5.1% were active in any assay of this set; here they are far more common.
STAT1 activator = STAT1 signaling activation | NIH 3T3 STAT1-luciferase reporter, IFN-gamma, luminescence; 100% = IFN-gamma alone, no compound | activation (% of control), % at 5.5 µM | hit rate 2.6% among 200,000 | AID 932;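 active = activation above the screen-wide mean activation plus 3 SD, cut at about 130% in these data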
NF-kB neuron act = compounds increasing NF-kB expression in human neuronal cells. NF-kB reporter expression; stronger effect = higher value. fold change at 12.5 µM. hit rate 1.6% among 190,000; in the data active = fold change above about 3.3
STAT3 activator = increases IL-6 driven STAT3 reporter signal | U3A cells, IL-6 STAT3-luciferase reporter, luminescence; 100% = signal with IL-6 EC80 alone | activation (% of control), % at 5.6 µM | hit rate 0.91% among 190,000 | AID 871;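 active = activation above the screen-wide mean of compound activation plus 3 SD, cut at about 130% in these data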
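Material: STAT1-lacking human U3A cells, STAT3 luciferase reporter | Benchmarks: IL-6-only wells as 100% reference | Probe or stimulus: IL-6 (33 ng/mL) | Timing: Compound 1 h, then IL-6 6 h at 37 °C | Detection: Luminescence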
STAT3 inh = reduces IL-6 driven STAT3 reporter signal; U3A cells, IL-6 STAT3-luciferase reporter, luminescence; host cell line lacks STAT1; inhibition, % at 5.5 µM; hit rate 0.89% among 190,000;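 active = inhibition above the mean inhibition across all screened compounds plus 3 SD, cut at about 44% in these data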
STAT1 inh = reduces IFN-gamma driven STAT1 reporter signal; hit rate 0.35% among 200,000; AID 920; inhibition, % at 5.5 µM; NIH 3T3 STAT1-luciferase reporter, luminescence;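 active = inhibition above a set limit, the mean inhibition across all tested compounds plus 3 SD, cut at about 34% in these data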
APP 5'UTR act = APP 5'UTR luciferase reporter activation | SH-SY5Y APP 5'UTR luciferase reporter, luminescence; zero percent = DMSO vehicle wells | activation, % at 2 µM | hit rate 1% among 190,000;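 active = activation above a set limit, based on mean plus 3 SD of controls, cut at about 140% in these data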
Of the large screens only hits and unclear results are named; the others gave an inactive call.

Clc1ccc(Cn2ncc3c(NCc4ccco4)ncnc32)c(Cl)c1	none
C=C(C)CSc1[nH]c(=O)cc(C)c1C#N	none
Cc1cc(/C=N\NC(=O)c2cccs2)c(C)n1-c1ccc2ncccc2c1	STAT1 activator 130
Cc1cccc(OCC(=O)N2CCN(C(=O)c3ccco3)CC2)c1	none (no result: NF-kB neuron act)
O=C1C/C(=C\c2c(F)cccc2Cl)N2CCC1CC2	none
CCc1ccc(OCc2cnc(Cl)s2)cc1	STAT1 activator 131
Cc1cc(Cl)ccc1OCC(=O)NN1C(=O)C2C3C=CC(C3)C2C1=O (configuration not stated)	none
CCOc1ccccc1OCCn1ncc2ccc(OC)c(OC)c2c1=O	none
Cc1ccc(S(=O)(=O)NNC(=O)C2CC=CCC2C(=O)O)cc1 (configuration not stated)	none
c1csc(CSc2nc3ccccc3s2)c1	STAT1 activator 145
O=C(/C=C/Nc1cccc([N+](=O)[O-])c1)c1cccs1	STAT1 activator 139, NF-kB neuron act 7.5, STAT3 activator 146, APP 5'UTR act 184
O=C(CSc1n[nH]c(-c2ccccc2Br)n1)NCCN1C(=O)CSC1=O	none
Cc1ccc2nc(-c3ccc(NC(=O)CN4CCN(C(=O)c5ccco5)CC4)cc3)sc2c1	NF-kB neuron act 4.4, APP 5'UTR act 149
C/C=N\NC(=O)CNC(=O)CNC(=O)c1ccccc1	none
Cc1ccsc1/C=N/NC(=O)c1ccccn1	STAT1 activator 148.0
CCCc1nc2ccc(NC(C)=O)cc2c(=O)n1Cc1ccc(Cl)cc1	STAT1 activator 142.6, NF-kB neuron act 3.66
Cc1cccc2nc(CSc3ccc(Cl)cc3)cn12	STAT1 activator 132 (no result: NF-kB neuron act)
Cc1ccc(N/N=C(\C#N)C(=N)N2CCOCC2)cc1	STAT1 activator 137
CCCCC(=O)N/N=C/c1ccc(Sc2cccc3cccnc23)o1	NF-kB neuron act 4.4
C/C(=N\Nc1ccc([N+](=O)[O-])cc1)c1ccco1	STAT1 activator 156
CCOC(=O)c1c(C)n(OCc2ccccc2)c2ccc3c(no[n+]3[O-])c12	none
Cc1cccc(-n2c(C)cc(/C=N\NC(=O)c3ccco3)c2C)c1	STAT1 activator 145
S=C(c1ccc(-c2cccc(Cl)c2)o1)N1CCOCC1	NF-kB neuron act 5.7, APP 5'UTR act 141
CC1(C)CC(=O)c2sc(NC(=O)c3ccccc3)nc2C1	NF-kB neuron act 3.55, APP 5'UTR act 170.5
O=c1[nH]ncn1-c1ccc(Br)cc1	none
COc1cccc(C(=O)/C=C/c2ccc(OCC#N)c(OC)c2)c1	none
O=[N+]([O-])c1ccc2nc(-c3ccc(Cl)cc3)n(OCc3ccccc3)c2c1	STAT1 activator 129.4, NF-kB neuron act 4.45 (no result: APP 5'UTR act)
CC(C)c1cc(C(=O)Nc2cc(Cl)ccc2O)no1	NF-kB neuron act 8.6, APP 5'UTR act 139
O=C(NC1CC1)C1=C[C@H](c2ccc(C(F)(F)F)cc2)C[C@H](OCc2ccc(CO)cc2)O1	none (no result: STAT3 activator, STAT3 inh)
Cc1ccc2nsnc2c1S(=O)(=O)N(Cc1cc2cccc(C)c2[nH]c1=O)CC1CCCO1 (configuration not stated)	none
CCCC(=O)Nc1cnc(NC(=O)c2cccc(F)c2)cc1C	APP 5'UTR act 173
Nc1nccc(-c2ccc(-n3cnc4ccccc43)cc2)n1	STAT3 activator 133
Cc1ccc(/C=N/Nc2nc(Cl)c(Cl)cc2Cl)s1	STAT1 activator 147.0
CC(C)CNC(=O)COc1ncnc2sccc12	none
CCOCCCNC(=S)Nc1ccc(S(N)(=O)=O)cc1	none
S=c1[nH]nc(-c2cc(-c3ccco3)[nH]n2)n1-c1ccccc1	none
O=C(OCc1csc(-c2ccccc2)n1)c1ccc(O)cc1	STAT1 activator 150
O=C(N/N=C1\CCc2ccccc21)c1ccc(O)cc1	STAT1 activator 142, APP 5'UTR act 138
N/C(=N\OC(=O)c1cccc2ccccc12)c1cccnc1	STAT3 activator 136
COc1ccc(-c2nnc(N(C)C(=O)C3CCOC3)s2)cc1 (configuration not stated)	APP 5'UTR act 157.4
CCNc1nnc(CCn2nc(C)c(Br)c2C)s1	none
N#Cc1ccc(Cl)cc1NC(=O)COC(=O)[C@H](CCC(N)=O)NC(=O)c1ccc(F)cc1	none
O=C(COc1ccccc1C(=O)Nc1ccccc1)c1ccc(Br)cc1	none
COc1ccc(C2=NN(C(C#N)c3ccc(OC)c(OC)c3)C(c3ccccc3)C2)cc1 (configuration not stated)	NF-kB neuron act 6.1, APP 5'UTR act 155
O=C(O)Cc1c[nH]c2cccc(O)c12	none (no result: STAT3 activator, STAT3 inh)
Cn1c(SCc2nn[nH]n2)nc2c1c(=O)n(Cc1ccccc1Cl)c(=O)n2C	none
O=C(CSc1ncc(-c2ccc(F)cc2)n1Cc1ccco1)Nc1ccc2c(c1)OCO2	STAT1 activator 138
O=C(N/N=C/c1c[nH]c2ccccc12)c1ccn(Cc2ccc(Cl)cc2)n1	STAT3 activator 135
CSc1ccc(Cl)c(C(=O)Nc2ccc(OCC(N)=O)cc2)c1	none
Clc1ccc(-c2nc(Cc3ccccc3)no2)cc1	none
COc1ccc(C2=NN(C(=O)CN3CCCCC3)C(c3ccc(C)cc3)C2)cc1 (configuration not stated)	none
Cc1[nH]n(-c2ccccc2)c(=O)c1C(c1ccc(O)c([N+](=O)[O-])c1)c1c(C)[nH]n(-c2ccccc2)c1=O	none (no result: NF-kB neuron act)
CCOC(=O)N1CCN(c2nc(C)cc(C(F)(F)F)n2)CC1	NF-kB neuron act 4.9
CC(C)(C)c1nc2cc(Cl)c([N+](=O)[O-])cc2o1	none
O=C(O)c1ccc(Cl)c(S(=O)(=O)Nc2ccc3cn[nH]c3c2)c1	STAT3 activator 135
O=C(Nc1nsc(-c2ccccc2)n1)c1ccc(F)cc1	STAT1 activator 129
O=C1C2C3c4ccccc4C(c4ccccc43)C2C(=O)N1Cc1ccccn1 (configuration not stated)	none
c1csc(-c2cn3ccc4ccccc4c3n2)c1	STAT1 activator 144, NF-kB neuron act 4.7, STAT3 activator 171
O=C(Nc1ccc(-c2nnc(-c3ccccc3)o2)cc1)C(F)(F)F	none
CCc1c(C)nc(SCC(N)=O)c(C#N)c1C	none (no result: APP 5'UTR act)
COC(=O)c1ccc(NC(=S)Nc2ccc(O)cc2)cc1	none
Cc1nc2ccc(NC(=S)NC3CCCCC3)cc2nc1C	none
O=C(CSc1nnc(-c2ccc(O)cc2)n1Cc1ccco1)c1cccs1	none
CCCn1c(NC(=O)c2ccc(F)cc2)nc2ccccc21	none
CCCN=C(C)c1c(-c2ccccc2)[nH]n(-c2nc3ccccc3s2)c1=O	none
O=C(O)c1cccc(N/N=C/c2ccc(-c3ccccc3)cc2)c1	NF-kB neuron act 16.3, STAT3 inh 48.1, STAT1 inh 47.3
O=C(O)CCNS(=O)(=O)c1ccc2c(c1)OCCCO2	none
COCCn1c(C)cc(C2=NNC(=Nc3ccccc3)SC2)c1C	STAT1 activator 143, APP 5'UTR act 155
COc1ccc2oc(=O)c(-c3nc4ccccc4o3)cc2c1	none (no result: NF-kB neuron act)
CCOC(=O)C1(Cc2ccc(OC)cc2)CCN(C(=O)CN2CCCCC2=O)CC1	none
COc1ccc(CCNC(=O)CSc2nnc(Cc3cccn3C)n2C)cc1OC	none
COc1cc(/C=N/Nc2ccccn2)cc(OC)c1O	none
CCCCCCCOc1ccc(OC(=O)c2ccncc2)cc1	NF-kB neuron act 8.58
Cc1nc(SCC(=O)NC(=O)NC(C)C)nc(C)c1C	none
Cc1ccc2[nH]c3c(c2c1)CC/C(=C/c1ccccc1)C3=O	none

Compound activity from PubChem BioAssay.
